scMet, MES and Toxicity data for 22 compounds are collected here from ChEMBL document CHEMBL1123210, “Cycloheximide analogues as potential anticonvulsants” (J Med Chem, 1986).

In series [1] the test system is Mus musculus. Briefly: Inhibition of subcutaneous pentylenetetrazole induced seizures in mice 4 hr following i.p. administration; Inactive. It counts as functional, organism-based.
Series [2] concerns Mus musculus. Briefly: Compound was tested for maximal electroshock seizure test in mice 0.5 hr after administration; IA is Inactive. The class given is functional, organism-based.
Series [3] has as its system Mus musculus. Nature of the series: Compound was tested for subcutaneous pentylenetetrazole seizure test in mice after administration intraperitoneally at 0.5 hr; IA is Inactive. It counts as functional, organism-based.
The test system of series [4] is Mus musculus. Nature of the series: Inhibition of maximal electroshock induced seizures in mice 4 hr after administration; Inactive. It counts as functional, organism-based.
Series [5] concerns Mus musculus. Briefly: (§1) Compound was tested for maximal electroshock seizure test in mice 0.5 hr after administration. It counts as functional.
The species entered for series [6] is Mus musculus. Briefly: Number of mice exhibiting toxicity out of four (4) mice was measured by using rotarod test. As to conditions: in vivo. The class given is organism-based. The method, boiled down:
(§2)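 Neurotoxicity was scored in the rotorod test in mice given doses up to 600 mg/kg. The value is the number of animals out of four showing toxicity. It was recorded for both the initial screen and the repeat pentylenetetrazol screen.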

The test system of series [7] is Mus musculus. Briefly: (§3) Compound was tested for the lowest dose which protected half of the mice in pentylenetetrazole seizure test 0.5 hr after ip administration of the compound. It counts as functional. An outline of the steps:
(§4)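 This was a repeat of the subcutaneous pentylenetetrazol screen in mice (85 mg/kg s.c.). Endpoint was prevention of clonic seizures, four animals per dose at 30, 100, 300 or 600 mg/kg. The value is the lowest dose at which at least half of the four animals were protected.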

Series [8] relates to Mus musculus. Briefly: (§5) Compound was tested for subcutaneous pentylenetetrazole seizure test in mice after administration intraperitoneally at 0.5h. It counts as functional.
Series [9] has as its system Mus musculus. Briefly: Number of mice exhibiting toxicity out of four (4) mice in repeated subcutaneous pentylenetetrazole seizure test was measured by using rotarod test. The class given is organism-based. As to conditions: in vivo. An outline of the steps:
as §2

Series [10] relates to Mus musculus. Briefly: Compound was tested for maximal electroshock seizure test in mice 0.5 hr after administration; IA is Inactivev. It counts as functional, organism-based.
Series [11] deals with Mus musculus. Nature of the series: Compound was tested for maximal electroshock seizure test in mice 4 hr after administration. The class given is functional.
Series [12] relates to Mus musculus. Briefly: (§6) Compound was tested for maximal electroshock seizure test in mice 4 hr after administration; IA is Inactive. It counts as functional, organism-based. An outline of the steps: (§7)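 Mice, four per dose level, screened at 30, 100, 300 and 600 mg/kg and read at 0.5 h and 4 h after dosing. End point is prevention of tonic hindlimb extension after maximal electroshock. Activity is the lowest dose at which at least one of four animals is protected.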

In series [13] the test system is Mus musculus. The series is described as §5. The class given is functional. The method, boiled down: (§8)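 Mice, four per dose level, screened at 30, 100, 300 and 600 mg/kg and read at 0.5 h and 4 h after dosing. End point is prevention of minimal threshold (clonic) seizures induced by pentylenetetrazol 85 mg/kg sc. Activity is the lowest dose at which at least one of four animals is protected.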
This is another data set of the same source.

The subject of series [14] is Mus musculus. Described as §3. The class given is functional. An outline of the steps: (§9)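 Repeat pentylenetetrazol screen (85 mg/kg sc, clonic seizure end point) in four mice per dose, at 30, 100, 300 and 600 mg/kg, read at 0.5 h and 4 h. The value is the lowest dose at which at least half of the four animals were protected. A few cases were rescreened at 100, 250, 450 and 600 mg/kg or used only three animals.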
The source holds these as a separate data set.

Series [15] deals with Mus musculus. Briefly: (§10) Compound was tested for the lowest dose which protected half of the mice in pentylenetetrazole seizure test 4 hr after ip administration of the compound. It counts as functional. An outline of the steps:
as §9

The test system of series [16] is Mus musculus. The description is as §1. The class given is functional. An outline of the steps: as §7
This is another data set of the same source.

Series [17] deals with Mus musculus. Briefly: (§11) Compound was tested for subcutaneous pentylenetetrazole seizure test in mice after administration intraperitoneally at 4h. The class given is functional. An outline of the steps:
as §8

Series [18] has as its system Mus musculus. The description is as §11. The class given is functional. The source holds these as a separate data set.
Series [19] deals with Mus musculus. Nature of the series: Compound was tested for the lowest dose which protected half of the mice in pentylenetetrazole seizure test 0.5 hr after ip administration of the compound; IA is Inactive. The class given is functional, organism-based. The method, boiled down:
as §4

Series [20] concerns Mus musculus. The description is as §6. It counts as functional, organism-based. This is another data set of the same source.
Series [21] relates to Mus musculus. Briefly: Compound was tested for subcutaneous pentylenetetrazole seizure test in mice after administration intraperitoneally at 4h.; IA is Inactive. The class given is functional, organism-based.
Series [22] relates to Mus musculus. Described as §10. It counts as functional. An outline of the steps:
as §4
The source holds these as a separate data set.

The subject of series [23] is Mus musculus. Briefly: Compound was tested for the lowest dose which protected half of the mice in pentylenetetrazole seizure test 4 hr after ip administration of the compound; IA is Inactive. It counts as functional, organism-based. The method, boiled down: as §4

Calls of active or inactive are those of the source.

With `C[C@H]1CC(C(=O)CC2CC(=O)NC(=O)C2)C(=O)[C@@H](C)C1` (stereo not given in full), the scMet result in series [1] and in series [3] was “inactive” each time. The MES entry in series [2] and in [4] was “inactive” in each case.

For the compound `C[C@@H]1CC(C2CC(CC(=O)NCc3ccccc3)CC(=O)O2)[C@@H](O)[C@@H](C)C1` (stereo not given in full), the scMet entry in series [1] and in series [3] was “inactive” throughout. Moreover, the MES result in series [2] and in series [4] was “inactive” each time.

As for `C[C@H]1CCC(=O)C(C(=O)CC2CC(=O)NC(=O)C2)C1` (stereo not given in full), the scMet result in [1] and in series [3] was “inactive” each time. The MES entry in [2] and in series [4] was “inactive” in each case.

Consider `CC1CCCC(C(=O)CC2CC(=O)N(C)C(=O)C2)C1=O` (stereo in doubt; 2g), for which the MES result in series [4] was “inactive”. This compound also came in with an MES in [5] of 600 mg/kg.

As to `O=C1CC(CC(=O)C2CCCCC2=O)CC(=O)N1` (stereo not given), the scMet result in series [1] was “inactive”. Besides, the MES entry in series [2] and in series [4] was “inactive” throughout. Besides, the Toxicity in series [6] turned out to be 0. Also, the scMet in [7] and in [8] was 600 mg/kg in each case.

On to `CN1C(=O)CC(C[C@@H](O)C2CCCC[C@@H]2O)CC1=O` (stereo not given in full), for which the scMet result in [1] and in [3] was “inactive” in each case. Also, the MES entry in [2] and in [4] was “inactive” in each case.

As for `O=C1CC(C[C@@H](O)C2CCCC[C@@H]2O)CC(=O)N1` (stereo not given in full), the Toxicity in [9] and in series [6] was 0 in each case. In addition, the scMet result in [1] is “inactive”. The MES result in [2] and in series [4] was “inactive” each time. Further, the scMet stood at 600 mg/kg in series [7] and 100 mg/kg in [8].

For `C[C@H]1CCCC(C(=O)CC2CC(=O)NC(=O)C2)C1=O` (stereo not given in full), the Toxicity in series [9] and in series [6] was 0 throughout. In addition, the scMet result in series [1] was “inactive”. The MES entry in [2] and in series [4] was “inactive” throughout. Moreover, in [7], the MES came to 100 mg/kg. Also, the scMet in series [8] came out at 300 mg/kg.

As for `C[C@@H]1CC(C(=O)CC2CC(=O)N(C)C(=O)C2)C(=O)[C@@H](C)C1` (stereo not given in full), the Toxicity in series [9] and in series [6] was 1 each time. The scMet entry in series [1] is “inactive”. Further, the MES entry in [10] is “inactive”. The scMet in series [7] and in series [8] was 600 mg/kg throughout. Moreover, the MES in [11] came to 600 mg/kg.

As to `CC(=O)O[C@H](CC1CC(=O)N(C)C(=O)C1)C1C[C@@H](C)C[C@H](C)C1=O` (stereo not given in full), the scMet entry in series [1] and in series [3] was “inactive” throughout. The MES entry in [2] and in series [4] was “inactive” each time.

As to `C[C@@H]1CCC(=O)C(C(=O)CC2CC(=O)NC2=O)C1` (stereo not given in full), the Toxicity in series [9] came to 1; in [6], 2. Besides, the scMet result in series [1] is “inactive”. Besides, the scMet in [7] and in series [8] was 600 mg/kg each time. In addition, the MES result in series [4] is “inactive”. Besides, the MES in series [5] was determined as 600 mg/kg.

Regarding `CN1C(=O)CC(CC(=O)C2CCCCC2=O)CC1=O` (stereo in doubt; 2e), the scMet entry in [1] and in series [3] was “inactive” each time. Moreover, the MES result in series [2] and in series [4] was “inactive” each time.

With `C[C@H]1CC([C@H](O)CC2CC(=O)N(Cc3ccccc3)C(=O)C2)[C@@H](O)[C@@H](C)C1` (stereo not given in full), the scMet entry in series [1] and in [3] was “inactive” throughout. Moreover, the MES result in [2] and in series [4] was “inactive” throughout.

Take `C[C@@H]1CC([C@H](O)CC2CC(=O)NC(=O)C2)C(=O)[C@@H](C)C1` (stereo not given in full): the results for the Toxicity in [9] and in [6] were 0 animals and 1, respectively. Further, in series [12], the MES result is “inactive”. In addition, the scMet in series [13] is 100 mg/kg; in series [14], 100 mg/kg; in series [15], 300 mg/kg; in series [17] it was 300 mg/kg. In [16], this compound returned an MES of 600 mg/kg.

`C[C@H]1CC([C@H](O)CC2CC(=O)N(C)C(=O)C2)[C@@H](O)[C@@H](C)C1` (stereo not given in full): the scMet result in [1] and in series [3] was “inactive” each time. Also, the Toxicity in [6] was found to be 0. The MES result in series [4] is “inactive”. In series [5], this compound registered an MES of 600 mg/kg.

The compound `C[C@@H]1CCc2c(c(CC3CC(=O)NC(=O)C3)nn2-c2ccccc2)C1` came in with a scMet in series [18] of 30 mg/kg. Besides, the MES result in [2], in series [4] and in [19] was “inactive” in each case. In series [6], this compound gave a Toxicity of 0. The scMet result in series [3] was “inactive”.

For the compound `C[C@H]1CCCC([C@H](O)CC2CC(=O)N(C)C(=O)C2)[C@H]1O` (stereo not given in full), the scMet entry in series [1] and in [3] was “inactive” in each case. Also, the MES entry in series [20] is “inactive”. The compound also returned a Toxicity in series [6] of 0. For the same compound, the MES in [5] was 600 mg/kg.

Regarding `C[C@H]1CCC(=O)C(C(=O)CC2CC(=O)N(C)C(=O)C2)C1` (stereo not given in full), the scMet result in series [1] and in series [3] was “inactive” in each case. In addition, the MES entry in [2] and in [4] was “inactive” throughout.

With `O=C1CC(CC(=O)C2CCCCC2=O)C(=O)N1` (stereo not given), the Toxicity in series [9] and in [6] was 0 each time. For the same compound, the MES result in series [2] and in [4] was “inactive” in each case. The scMet in series [7] and in [8] was 600 mg/kg each time. Further, the scMet result in series [21] is “inactive”.

In the case of `C[C@H]1CC[C@H](O)C([C@H](O)CC2CC(=O)N(C)C(=O)C2)C1` (stereo not given in full), the scMet entry in series [1] and in series [3] was “inactive” each time. In series [6], this compound had a Toxicity of 4. Besides, the MES entry in series [4] was “inactive”. In series [5], this compound came in with an MES of 600 mg/kg.

For `C[C@H]1CC([C@H](O)CC2CC(=O)NC(=O)C2)[C@@H](O)[C@@H](C)C1` (stereo not given in full), the Toxicity is recorded as 0 in series [9] and 1 in series [6]. Besides, the scMet stood at 600 mg/kg in [22], 600 mg/kg in series [18], 100 mg/kg in [7] and 100 mg/kg in [8]. The MES result in series [2] and in series [4] was “inactive” each time.

Regarding `C[C@H]1CC[C@H](O)C([C@H](O)CC2CC(=O)NC(=O)C2)C1` (stereo not given in full), the MES result in series [23], in series [2] and in series [4] was “inactive” in each case. Besides, the Toxicity in series [9] and in series [6] was 0 throughout. The scMet in [18] was found to be 600 mg/kg; in series [7], 30 mg/kg; in series [8], 30 mg/kg.
